The values below come from ChEMBL document CHEMBL4811308, “Design, synthesis and broad spectrum antibreast cancer activity of diarylindoles via induction of apoptosis in aggressive breast cancer cells” (Bioorg Med Chem, 2021).

For assay [1], the system named is MDA-MB-231. As to the kind of experiment: Induction in caspase-mediated apoptosis in human MDA-MB-231 cells assessed as decrease in cell viability at 2 uM incubated for 24 hrs in presence of Z-VAD-FMK by MTT assay. Format: functional, cell-based. In a few lines: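 MDA-MB-231 cells pretreated 2 h with 50 µM Z-VAD-FMK, then exposed to 2 µM compound for 24 h. Viability by MTT (3 h), formazan in DMSO, absorbance at 540 nm. Three independent experiments, mean ± S.E.M.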
(In general: Tetrazolium dyes change colour on reduction, which living cells bring about.)

In assay [2] the test system is MDA-MB-231. The assay can be described thus: Induction of apoptosis in human MDA-MB-231 cells assessed as viable cells at 2 uM incubated for 24 hrs by annexin-V-FITC and PI staining based flow cytometry analysis (reference value: 95.27 to 97.16 %). The settings on record: read-out: Activity. Format: functional. Background: Flow cytometry measures light scatter and fluorescence of single cells or particles in a stream.

The test system of assay [3] is MDA-MB-231. The assay can be described thus: Induction of cell cycle arrest in human MDA-MB-231 cells assessed as accumulation at S phase at 4 uM incubated for 24 hrs by PI staining based flow cytometry analysis (reference value: 40.37 to 57.89 %). In kind it is functional.
Assay [4] relates to MDA-MB-231. As to the kind of experiment: Induction of apoptosis in human MDA-MB-231 cells assessed as early apoptotic cells at 2 uM incubated for 24 hrs by annexin-V-FITC and PI staining based flow cytometry analysis (reference value: 0.28 to 4.68 %). In kind it is functional. In a few lines: (§1)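 MDA-MB-231 cells (1 × 10^6) grown 24 h in six-well plates, then treated for 24 h. Cells trypsinized, PBS-washed and stained with Annexin V-FITC/PI in binding buffer for 10 min in the dark at room temperature. Early/late apoptotic fractions quantified by flow cytometry.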

Assay [5] has as its system MDA-MB-231. As to the kind of experiment: Induction of apoptosis in human MDA-MB-231 cells assessed as necrotic cells at 2 uM incubated for 24 hrs by annexin-V-FITC and PI staining based flow cytometry analysis (reference value: 0.01 to 0.8 %). Format: functional.
Assay [6] relates to MDA-MB-231. As to the kind of experiment: Induction of apoptosis in human MDA-MB-231 cells assessed as late apoptotic cells at 4 uM incubated for 24 hrs by annexin-V-FITC and PI staining based flow cytometry analysis (reference value: 0.28 to 0.84 %). Format: functional.
For assay [7], the target named is T1, Estrogen receptor (Homo sapiens) (UniProt P03372).
T1 sequence (whole entry): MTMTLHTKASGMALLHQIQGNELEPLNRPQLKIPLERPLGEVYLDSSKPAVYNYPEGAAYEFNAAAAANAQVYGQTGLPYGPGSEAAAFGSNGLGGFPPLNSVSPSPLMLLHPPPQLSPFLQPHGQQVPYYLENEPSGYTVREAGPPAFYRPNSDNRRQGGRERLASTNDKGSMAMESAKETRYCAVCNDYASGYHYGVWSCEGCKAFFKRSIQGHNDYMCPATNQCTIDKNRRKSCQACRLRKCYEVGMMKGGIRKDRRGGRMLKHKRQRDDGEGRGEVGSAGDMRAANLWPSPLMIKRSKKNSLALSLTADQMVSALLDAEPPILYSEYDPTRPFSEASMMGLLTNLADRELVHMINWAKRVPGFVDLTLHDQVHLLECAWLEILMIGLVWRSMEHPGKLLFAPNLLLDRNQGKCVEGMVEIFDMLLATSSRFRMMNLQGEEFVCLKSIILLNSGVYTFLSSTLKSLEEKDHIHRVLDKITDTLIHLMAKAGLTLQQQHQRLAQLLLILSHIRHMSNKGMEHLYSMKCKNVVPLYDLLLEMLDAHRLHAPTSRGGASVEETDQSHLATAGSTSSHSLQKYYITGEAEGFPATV
As to the kind of experiment: Transactivation of ERalpha (unknown origin) transfected in human MDA-MB-231 cells at 1 uM by dual luciferase receptor assay. Format: cell-based. The gist of the method:
(§2)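 MDA-MB-231 cells grown to 80-90% confluency, transfected with 500 ng of ERα (pSG5 mERα) or ERβ (pSG5-hERβ) expression vector plus pRL-SV40 Renilla for normalization, then reseeded. Cells incubated with E2 (100 nM), compound at 1 µM, or tamoxifen at 1 µM. Dual luciferase readout reported as percent normalized RLU, triplicate experiments with three replicates each.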

Assay [8] concerns MDA-MB-231. As to the kind of experiment: Induction of apoptosis in human MDA-MB-231 cells assessed as necrotic cells at 6 uM incubated for 24 hrs by annexin-V-FITC and PI staining based flow cytometry analysis (reference value: 0.01 to 0.8 %). Format: functional.
Assay [9] deals with MDA-MB-231. The assay can be described thus: Induction of apoptosis in human MDA-MB-231 cells assessed as early apoptotic cells at 4 uM incubated for 24 hrs by annexin-V-FITC and PI staining based flow cytometry analysis (reference value: 0.28 to 4.68 %). In kind it is functional. The gist of the method: as §1
Assay [10] concerns MDA-MB-231. As to the kind of experiment: Induction of ROS production in human MDA-MB-231 cells at 2 to 6 uM incubated for 24 hrs by DCFH-DA staining based flow cytometry analysis. Format: functional, cell-based. The settings on record: dose 2-6 µM. The gist of the method:
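MDA-MB-231 cells (1 × 10^6) seeded in 6-well plates for 24 h, then treated at several concentrations for 24 h. Cells trypsinized, fixed in cold methanol, stained with 30 µg/mL DCFH-DA for 30 min in the dark at room temperature, and analysed by flow cytometry.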

A further assay deals with MCF7. The assay can be described thus: Cytotoxicity against human MCF7 cells assessed as reduction in cell viability incubated for 24 hrs by MTT assay. In kind it is functional, cell-based. The settings on record: MCF7, 24 h. In a few lines: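 MTT viability: cells seeded at 1 × 10^4/well, grown 24 h, then exposed to a concentration range of compound for 24 h. MTT (5 mg/mL stock) added for 3 h, formazan dissolved in DMSO, absorbance read at 540 nm.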

The target in assay [11] is Estrogen receptor beta (Homo sapiens) (UniProt Q92731). The assay can be described thus: Transactivation of ERbeta (unknown origin) transfected in human MDA-MB-231 cells at 1 uM by dual luciferase receptor assay. In kind it is cell-based. In a few lines:
as §2

The test system of assay [12] is MDA-MB-231. As to the kind of experiment: Induction of autophagy in human MDA-MB-231 cells at 2 to 4 uM incubated for 24 hrs by MDC staining based fluorescence microscopic analysis. Format: functional, cell-based. The settings on record: dose 2-4 µM. The gist of the method: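 Autophagic vacuoles detected in MDA-MB-231 cells (1 × 10^6) seeded on cover slips for 24 h, then treated 24 h. Cells PBS-washed, stained with 0.05 mM monodansylcadaverine for 30 min in dark at room temperature, washed, and examined by fluorescence microscopy.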

Assay [13] concerns MDA-MB-231. As to the kind of experiment: Cytotoxicity against human MDA-MB-231 cells assessed as reduction in cell viability at 2 to 6 uM incubated for 24 hrs in presence of NAC by MTT assay. In kind it is functional, cell-based. The conditions noted are these: dose 2-6 µM. In a few lines: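 MDA-MB-231 cells pretreated 2 h with 10 mM N-acetylcysteine, then exposed to compound for 24 h. Viability by MTT (3 h), formazan in DMSO, absorbance at 540 nm. Three independent experiments, mean ± S.E.M.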

In assay [14] the test system is MDA-MB-231. The assay can be described thus: Induction of apoptosis in human MDA-MB-231 cells assessed as necrotic cells at 4 uM incubated for 24 hrs by annexin-V-FITC and PI staining based flow cytometry analysis (reference value: 0.01 to 0.8 %). Format: functional.
Assay [15] concerns MDA-MB-231. The assay can be described thus: Induction of cell cycle arrest in human MDA-MB-231 cells assessed as accumulation at G0/G1 phase at 4 uM incubated for 24 hrs by PI staining based flow cytometry analysis (reference value: 23.74 to 46.27 %). In kind it is functional.
Assay [16] deals with MDA-MB-231. The assay can be described thus: Induction of apoptosis in human MDA-MB-231 cells assessed as late apoptotic cells at 2 uM incubated for 24 hrs by annexin-V-FITC and PI staining based flow cytometry analysis (reference value: 0.28 to 0.84 %). In kind it is functional.
Assay [17] deals with MDA-MB-231. As to the kind of experiment: Induction of apoptosis in human MDA-MB-231 cells incubated for 24 hrs by annexin-V-FITC and PI staining based flow cytometry analysis. The conditions noted are these: dose 2-6 µM. Format: functional, cell-based.

Calls of active or inactive are those of the source. The rule behind the calls is not given here.

Estrogen receptor beta (Homo sapiens), sequence (Q92731 whole entry): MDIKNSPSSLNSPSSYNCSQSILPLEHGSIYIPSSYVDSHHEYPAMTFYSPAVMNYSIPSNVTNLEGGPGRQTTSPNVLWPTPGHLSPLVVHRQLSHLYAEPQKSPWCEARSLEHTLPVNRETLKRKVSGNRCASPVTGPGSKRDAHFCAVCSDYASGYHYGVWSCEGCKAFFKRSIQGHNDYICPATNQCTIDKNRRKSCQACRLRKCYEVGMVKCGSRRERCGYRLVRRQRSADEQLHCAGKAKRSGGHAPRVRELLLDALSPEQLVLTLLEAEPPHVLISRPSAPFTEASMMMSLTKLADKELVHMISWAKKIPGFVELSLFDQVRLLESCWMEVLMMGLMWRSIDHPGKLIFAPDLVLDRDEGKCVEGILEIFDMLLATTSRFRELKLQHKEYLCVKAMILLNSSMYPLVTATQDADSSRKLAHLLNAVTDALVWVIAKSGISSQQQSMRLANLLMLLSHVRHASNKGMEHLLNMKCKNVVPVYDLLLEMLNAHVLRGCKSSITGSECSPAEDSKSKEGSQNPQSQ

As a reminder, the IC50 is the point on the concentration scale where inhibition reaches its midpoint. As to `COc1ccc2c(c1)c(Cc1ccc(OCCN(C)C)cc1)c(-c1cc(OC)c(OC)c(OC)c1)n2Cc1ccc(OCCN(C)C)cc1`, the result (with MDA-MB-231 [1]; in assay [7]; with MDA-MB-231 [13]) was inactive. In addition, in the assay with MDA-MB-231 [2], the viability at 2 µM stood at 80.7%. Also, the Activity was 38.65% with MDA-MB-231 [3]; 11.63% in the assay on MDA-MB-231 [4]; 2.34% with MDA-MB-231 [5]; 20.05% in the assay with MDA-MB-231 [6]; 9.08% in the assay on MDA-MB-231 [8]; 18.17% in the assay with MDA-MB-231 [9]. For the same compound, the Activity with MDA-MB-231 [14] is 3.44%; in the assay with MDA-MB-231 [15] it was 61.13%; in the assay on MDA-MB-231 [16] it was 5.32%; in the assay with MDA-MB-231 [17], “Dose-Dependent Effect”. In addition, the outcome (with MDA-MB-231 [10]; in assay [11] (filed as activator); in the assay on MDA-MB-231 [12]) was Active. Further, the IC50 in the assay with MCF7 turned out to be 4.48 µM.

Regarding `COc1ccc2c(c1)c(Cc1ccc(OCCN3CCCCC3)cc1)c(-c1cc(OC)c(OC)c(OC)c1)n2Cc1ccc(OCCN2CCCCC2)cc1`, the result in the assay with MDA-MB-231 [1], in the assay with MDA-MB-231 [10] and in the assay with MDA-MB-231 [12] was Active. Further, the viability at 2 µM in the assay on MDA-MB-231 [2] was 81.5%. Moreover, the Activity is 29.41% in the assay with MDA-MB-231 [3]; 12.28% in the assay with MDA-MB-231 [4]; 2.01% in the assay with MDA-MB-231 [5]; 26.25% in the assay on MDA-MB-231 [6]; 0.55% in the assay with MDA-MB-231 [8]; 16.02% in the assay on MDA-MB-231 [9]. Also, the Activity in the assay with MDA-MB-231 [14] is 1.69%; in the assay on MDA-MB-231 [15], 55.16%; in the assay with MDA-MB-231 [16], 4.26%; in the assay on MDA-MB-231 [17], “Dose-Dependent Effect”. Also, the outcome (in assay [7]; in assay [11]; in the assay with MDA-MB-231 [13]) was inactive. In addition, in the assay with MCF7, the IC50 turned out to be 6.48 µM.

As for `CCN(CC)CCOc1ccc(Cc2c(-c3cc(OC)c(OC)c(OC)c3)n(Cc3ccc(OCCN(CC)CC)cc3)c3ccc(OC)cc23)cc1`, the result (in the assay on MDA-MB-231 [1]; with MDA-MB-231 [10]; in [11] (filed as activator); with MDA-MB-231 [12]) was Active. Also, the viability at 2 µM in the assay with MDA-MB-231 [2] was found to be 88.2%. The Activity with MDA-MB-231 [3] stood at 38.03%; in the assay on MDA-MB-231 [4], 9.52%; in the assay with MDA-MB-231 [5] it was 4.3%; in the assay on MDA-MB-231 [6], 14.66%; in the assay on MDA-MB-231 [8], 2.09%; in the assay on MDA-MB-231 [9], 4.19%. In addition, the Activity in the assay with MDA-MB-231 [14] is 3.29%; in the assay on MDA-MB-231 [15], 53.87%; in the assay with MDA-MB-231 [16] it was 2.94%; in the assay with MDA-MB-231 [17], “Dose-Dependent Effect”. The outcome (in [7]; in the assay on MDA-MB-231 [13]) was inactive. Also, the IC50 in the assay on MCF7 is 6.36 µM.

On to `COc1ccc2c(c1)c(Cc1ccc(OC(C)CN(C)C)cc1)c(-c1cc(OC)c(OC)c(OC)c1)n2Cc1ccc(OC(C)CN(C)C)cc1` (configuration not stated), for which the outcome (in the assay with MDA-MB-231 [1]; in assay [7]; in the assay on MDA-MB-231 [13]) was inactive. Also, the viability at 2 µM in the assay with MDA-MB-231 [2] is 72.5%. For the same compound, the Activity in the assay on MDA-MB-231 [3] turned out to be 40.83%; in the assay on MDA-MB-231 [4], 17.38%; with MDA-MB-231 [5] it was 3.43%; with MDA-MB-231 [6], 15.18%; in the assay with MDA-MB-231 [8], 7.58%; in the assay with MDA-MB-231 [9], 28.04%. The Activity in the assay with MDA-MB-231 [14] was 3.55%; in the assay with MDA-MB-231 [15], 46.54%; in the assay with MDA-MB-231 [16] it was 3.43%; in the assay with MDA-MB-231 [17], “Dose-Dependent Effect”. The outcome (in the assay with MDA-MB-231 [10]; in assay [11] (filed as activator); with MDA-MB-231 [12]) was Active. For the same compound, in the assay with MCF7, the concentration for half-maximal inhibition (IC50) was 7.06 µM.
